Bioassay records (PubChem BioAssay)
This is a sample that favours compounds with a hit; in the whole collection about 1.8% have one here.
Autophagy HCS – autophagy modulation, high-content screen | MEF GFP-LC3 puncta imaging; test concentration mostly 10 µM | calls only at 10 µM (by protocol) | 190,000 tested, 0.98% active | AID 463193;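 active = percentage of spot-positive cells more than 3 SD above its plate mean, without a fluorescence outlier flag or 80% toxicity; inconclusive = no clear call, values can overlap the other calls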;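 note: spot-positive cell cutoff set from DMSO-treated cells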
Ins promoter up – MIN6 insulin promoter up-regulation | MIN6 insulin promoter-GFP reporter, high-content imaging; hits give high values | z-score at 5 µM | 190,000 tested, 0.3% active | AID 1625;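 active = z-score above 3 at 5 µM with at least 500 cells counted in the well; inconclusive = wells under 500 cells, flagged as cytotoxic or low count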
TNAP inh hiacc – TNAP (human) inhibition, high acceptor. P05186. purified TNAP, CDP-star luminescence, 1 M DEA. inhibition, % at 20 µM. 200,000 tested, 0.03% active;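 active = over 50% inhibition of tissue-nonspecific alkaline phosphatase at 20 µM in the single-dose screen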;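 note: plate controls were DMSO wells for no effect and EDTA-quenched wells as full inhibition for full effect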
Target sequence (P05186 whole entry, looked up): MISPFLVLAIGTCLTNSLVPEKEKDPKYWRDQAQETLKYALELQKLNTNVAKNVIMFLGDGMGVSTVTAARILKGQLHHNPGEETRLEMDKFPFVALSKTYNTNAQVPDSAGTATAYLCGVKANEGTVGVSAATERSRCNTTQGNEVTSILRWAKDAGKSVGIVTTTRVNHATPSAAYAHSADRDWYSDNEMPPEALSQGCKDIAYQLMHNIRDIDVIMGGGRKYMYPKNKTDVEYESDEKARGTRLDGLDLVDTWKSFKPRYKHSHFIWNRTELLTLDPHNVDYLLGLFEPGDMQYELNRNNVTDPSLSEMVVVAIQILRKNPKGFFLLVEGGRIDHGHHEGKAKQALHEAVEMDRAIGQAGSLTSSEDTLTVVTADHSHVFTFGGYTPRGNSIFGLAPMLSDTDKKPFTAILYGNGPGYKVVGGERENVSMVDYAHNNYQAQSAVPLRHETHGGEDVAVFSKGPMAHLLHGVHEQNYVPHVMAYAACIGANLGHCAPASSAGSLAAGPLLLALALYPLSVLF
p47phox inh – inhibitors of human p47phox binding. p47phox/p22phox peptide binding, fluorescence polarization, 2 h. AID 1274. 220,000 tested, 0.53% active. inhibition, % at 24.7 µM;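 active = inhibition above about 30%, limit read from the data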;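 note: 0% = p47phox with labelled peptide and 100% = labelled peptide alone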
TNAP act hiacc – increases human TNAP activity under high phosphate acceptor concentration. activation factor at 20 µM. 200,000 tested, under 10 active. purified TNAP, CDP-star luminescence, 1 M DEA, 30 min; hits give high values; 0 = EDTA background, 1 = DMSO-only activity. P05186;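 active = activation factor at least 2 at 20 µM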
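Measured by: Luminescent substrate turnover signal | Test system: Human TNAP | Input: TNAP 1/800 final | Dosing: 20 µM single point | Schedule: 30 min, room temperature | Controls: EDTA wells as negative control, DMSO wells as positive control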
TNAP inh no acc – blocks human TNAP activity with no phosphate acceptor present | 200,000 tested, 0.26% active | P05186 | purified TNAP, CDP-star luminescence, 30 min | inhibition, % at 20 µM;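 active = tissue-nonspecific alkaline phosphatase inhibition above about 50% at 20 µM in the single-dose screen, limit read from the data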;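 note: 0% = DMSO negative control and 100% = EDTA positive control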
* marks the source's active call; other numbers are inactive results; i = inactive; ? = inconclusive; / = no result shown; + = active, no number.

SMILES	Autophagy HCS	Ins promoter up	TNAP inh hiacc	p47phox inh	TNAP act hiacc	TNAP inh no acc
COc1ccccc1NC(=O)CSc1nnc(-c2ccc(NC(C)=O)cc2)n1C	+	0.8	2	-4	1	-7
CCOC(=O)COc1ccc(C(=O)NC2CCCCC2)cc1	i	4.2*	0	-7	1	-6
COC(=O)[C@@H]1C[C@@]2(O)[C@@H](O)[C@@H](O)[C@@H](O)C[C@H]2N1CC(c1ccccc1)c1ccccc1	/	0.02	/	-23	/	/
COc1ccc(NC(=O)CSc2ccc3c4c(cccc24)C(=O)c2ccccc2-3)cc1	+	/	7	-51	0.9	-1
COC(=O)c1cc(NS(=O)(=O)c2ccc(C(C)C)cc2)ccc1N1CCOCC1	/	/	/	-6	/	/
O=C(CCCn1c(=O)oc2ccccc21)N1CCc2ccccc2C1	+	0.11	-3	1	1	-6
CCCOc1cccc(C2C(C(=O)c3cccs3)=C(O)C(=O)N2Cc2cccnc2)c1 (stereo unspecified)	/	-0.33	/	-10	/	/
CCOC(=O)C(=CNc1ccc(Oc2cccnc2)nc1)C(=O)OCC	/	-0.47	/	38*	/	/
CS(=O)(=O)Nc1cccc(S(=O)(=O)N2CCN(C(=O)c3ccccc3)CC2)c1	/	0.21	/	-3	/	/
Cc1ccccc1CCN(C(=O)Cn1nnc2ccccc21)C(C(=O)NCC1CCCO1)c1nc2ccccc2n1C (stereo unspecified)	i	0.23	-1	45*	1	-16
Cc1c(C(c2ccc([N+](=O)[O-])cc2)c2c(C)n(C)n(-c3ccccc3)c2=O)c(=O)n(-c2ccccc2)n1C	i	4.1*	0	-4	1	-6
C/C(=N/NC(=O)C(=O)N/N=C(/C)c1ccccc1)c1ccccc1	i	0.3	-1	-8	1	-58
N#Cc1c2nc3ccccc3nc2n2cc(NC(=O)c3ccc(F)cc3)ccc12	i	0.23	13	55*	0.9	25
CNCCCOc1cc(C)cc(C)c1C	i	1.3	-3	-2	1	-5
CC1CN(C(=O)CCn2c(=O)oc3ccccc32)CC(C)O1 (stereo unspecified)	i	8*	-2	-5	1	-7
O=C(O)/C=C/c1cnc2ccccc2c1	i	0.19	-7	0	1.1	-5
O=C(NC(=S)Nc1nc(-c2ccccc2)cs1)c1ccco1	i	1	-1	-7	1	9
CC1CCN(c2nc3c(c(=O)[nH]c(=O)n3C)n2Cc2ccccc2Cl)CC1	i	0.52	-2	-13	1	-1
O=[N+]([O-])c1ccc(N/N=C/c2ccc[nH]2)cc1	+	/	28	-42	0.7	33
CC1=NOC(=O)/C1=C/c1ccc(-c2ccc(Cl)cc2)o1	i	/	-3	116*	1	-1
CCCC(C(=O)NCc1ccccc1)N(C(=O)Cn1nnc(-c2cccs2)n1)c1ccc2c(c1)OCCO2 (stereo unspecified)	+	-0.65	-4	-7	1	-8
O=[N+]([O-])c1ccccc1N/N=C/c1c[nH]c2ccccc12	i	/	16	-6	0.8	18
COc1ccc(N2CSC3=C(C#N)C(c4cc(OC)ccc4OC)CC(=O)N3C2)c(OC)c1 (stereo unspecified)	i	-1.3	-1	7	1	23
COc1ccccc1NS(=O)(=O)c1cc([N+](=O)[O-])ccc1N/N=C/c1c[nH]c2ccccc12	+	/	36	-48	0.6	30
CC12CCC(C/C1=N\OC(=O)c1c(F)cccc1F)C2(C)C (stereo unspecified)	/	0.35	/	4	/	/
SMILES	Autophagy HCS	Ins promoter up	TNAP inh hiacc	p47phox inh	TNAP act hiacc	TNAP inh no acc
CCOC(=O)CN1N=C(c2ccc(Cl)s2)CSC1=O	i	0.19	0	-6	1	-14
N#C/C(=C\N1CCCCC1)S(=O)(=O)c1ccc(Cl)cc1	/	-0.12	/	4	/	/
O=C(Cn1cccc1C(=O)c1ccccc1)NCc1ccc2c(c1)OCO2	i	-1.2	2	-2	1	-4
Cc1nnc(SCC(=O)N(C)c2ccccc2)n1Cc1ccccc1	i	-0.15	0	-1	1	-4
Cc1ccc(/C=C/C(=O)Nc2ccc(S(=O)(=O)Nc3ncccn3)cc2)cc1	i	-0.04	-3	-3	1	-8
COc1ccc(C2=C/C(=C\c3ccc(OC(C)=O)cc3)C(=O)O2)cc1	i	/	3	-13	1	-2
COc1ccc(C(C(=O)NC2CCCCC2)N(Cc2ccco2)C(=O)CNC(=O)c2ccco2)cc1 (stereo unspecified)	i	/	/	-2	/	/
C=CCn1nnnc1-c1cc(Cl)cc(Cl)c1	i	-0.4	-6	4	1.1	-6
O=C(O)CCC(=O)Nc1nnc(C(F)(F)F)s1	i	-0.24	-9	-4	1.1	-7
Cc1c([N+](=O)[O-])c(C(=O)N2CCCC2)nn1C	i	0.54	-2	-5	1	-8
OC(COc1ccc(CNCCc2ccc(C(F)(F)F)cc2)cc1)CN1CCCCC1 (stereo unspecified)	+	/	1	-4	1	0
O=C(CSc1n[nH]c(-c2ccccc2)n1)NC(=O)NCc1ccco1	i	0.8	-7	-21	1.1	63*
COCCOC(=O)C1=C(C)NC(SCC(=O)NC(C)(C)C)=C(C#N)C1c1ccco1 (stereo unspecified)	i	-0.79	-1	-1	1	-4
CCn1ccnc1CN(C)Cc1cn[nH]c1-c1ccc(OC)c(F)c1	i	0.3	-2	2	1	26
CC(C)SC1=NC(C)(C)C=C(/C=C/c2ccc(Cl)cc2Cl)N1	i	3.6*	-4	-19	1	-12
Cc1cc2nnc(SCC(=O)N3C(C)CCCC3C)n2c(N)n1 (stereo unspecified)	i	0.32	1	54*	1	-1
COc1ccc(-c2noc(CCC(=O)NCCc3cccc(C)c3)n2)cc1	i	0.85	2	-8	1	-6
O=C(CSc1ccc2nnc(-c3ccccn3)n2n1)NCc1ccco1	+	0.79	4	-4	1	-3
Cc1noc(C)c1C(=O)N1CCN(S(=O)(=O)c2cccc(Cl)c2Cl)CC1	/	-0.11	/	-7	/	/
CC1=Nc2cccc([N+](=O)[O-])c2NC(=O)C1	i	-0.39	0	6	1	-3
O=C(O)c1cccc(CSc2n[nH]c(-c3ccc(Cl)cc3Cl)n2)c1	i	0.6	4	-6	1	96*
Cc1[nH]c2ccccc2c1C(=O)CSc1nc2ncc(Cl)cc2[nH]1	i	-0.16	1	-65	1	58*
O=C(Nc1ccccc1)c1nn(-c2ccccc2)c(=O)cc1C(F)(F)F	+	0.06	8	-1	0.9	1
C#CCSc1nccc(-c2nn(-c3ccc(C)cc3)ccc2=O)n1	i	0.04	5	-23	1	1
O=C(O)Cc1ccc(OCc2ccc(Cl)nc2)cc1	i	1.2	2	-7	1	0
